Laboratory results taken from ChEMBL document CHEMBL1129428 (J Med Chem, 1996).

Assays:
[1] = Compound was tested for toxicity after oral administration in rat by using neurotoxicity screen test after 0.25-24 hr; type: organism-based; details: in vivo
Summary of the method: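 Rat neurotoxicity after oral dosing, observed at 0.25, 0.5, 1, 2, 4, 6, 8 and 24 h (8 h omitted for one compound).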

Mus musculus [2] = assay: Compound was tested for anticonvulsant activity after intraperitoneal injection into mice by using scPTZ screen test after 1 hr; type: functional; details: ip
Summary of the method: (§1)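 Quantitative intraperitoneal mouse testing in the MES, scPTZ or rotorod neurotoxicity screens at the peak time given for each compound (0.25–2 h). ED50 or TD50 reported in mg/kg with 95% CI and slope (SE).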

Rattus norvegicus [3] = assay: Compound was tested for anticonvulsant activity after Oral Administration into Rats by using MES screen test after 0.25h,dose 50 mg/kg; number of rats out of four which were protected; type: functional
Summary of the method: (§2)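 Rats received the compound orally. […] Rats were tested in the MES screen at 0.25, 0.5, 1, 2 and 4 h. Each value is the number of rats protected out of 4. The test followed NINDS procedures.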

Rattus norvegicus [4] = assay: Compound was tested for anticonvulsant activity after Oral Administration into rat by using MES screen test after 2 hr; type: functional
Summary of the method: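 Rats dosed orally, typically at 50 mg/kg first, then mostly 12.5 mg/kg (some compounds at 30 mg/kg), and tested by maximal electroshock. Four rats per compound, scored at 0.25, 0.5, 1, 2 and 4 h as the number of rats protected out of 4.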

Mus musculus [5] = assay: Compound was tested for anticonvulsant activity after intraperitoneal injection into mice by using MES screen test after 1 hr; type: functional; details: ip; summary of the method: as §1
Mus musculus [6] = assay: Anticonvulsant activity after intraperitoneal injection into mice by using MES screen test after 0.5 hr; type: functional
[7] = Compound was tested for toxicity after intraperitoneal injection into mice by using neurotoxicity screen test after 2 hr; type: organism-based; details: mouse, in vivo, ip; summary of the method: as §1
Mus musculus [8] = assay: Anticonvulsant activity after intraperitoneal injection into mice measured in a maximal electroshock scree (MES) screen; type: functional
Rattus norvegicus [9] = assay: Compound was tested for anticonvulsant activity after Oral Administration into Rats by using MES screen test after 1h,dose 50 mg/kg; number of rats out of four which were protected; type: functional; summary of the method: as §2
[10] = Protection index = TD50/ED50; type: ADME; details: read-out: PI
Rattus norvegicus [11] = assay: Compound was tested for anticonvulsant activity after Oral Administration into Rats by using MES screen test after 2h,dose 50 mg/kg; number of rats out of four which were protected; type: functional; summary of the method: as §2
Rattus norvegicus [12] = assay: Compound was tested for anticonvulsant activity after Oral Administration into Rats by using MES screen test after 0.5h,dose 50 mg/kg; number of rats out of four which were protected; type: functional; summary of the method: as §2
Rattus norvegicus [13] = assay: Compound was tested for anticonvulsant activity after Oral Administration into Rats by using MES screen test after 4h,dose 50 mg/kg; number of rats out of four which were protected; type: functional; summary of the method: as §2
[14] = Compound was tested for toxicity after intraperitoneal injection into mice by using neurotoxicity screen test after 1 hr; type: organism-based; details: mouse, in vivo, ip; summary of the method: as §1
[15] = Partition coefficient (logP); type: physicochemical; details: octanol/water
Summary of the method: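 Partition between 1-octanol and buffer at pH 7.4, with solutions prepared in 1-octanol before buffer is added. Quantified by UV, using λmax and ε values measured in 1-octanol.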

Rattus norvegicus [16] = assay: Compound was tested for anticonvulsant activity after Oral Administration into Rats by using MES screen test after 2h,dose 12.5 mg/kg; No activity was demonstarted; type: functional, organism-based; parameters: dose 12.5 mg/kg; summary of the method: as §2
Rattus norvegicus [17] = assay: Compound was tested for anticonvulsant activity after Oral Administration into Rats by using MES screen test after 1h,dose 12.5 mg/kg; No activity was demonstarted; type: functional, organism-based; parameters: dose 12.5 mg/kg; summary of the method: as §2
Rattus norvegicus [18] = assay: Compound was tested for anticonvulsant activity after Oral Administration into Rats by using MES screen test after 0.25h,dose 12.5 mg/kg; No activity was demonstarted; type: functional, organism-based; parameters: dose 12.5 mg/kg; summary of the method: as §2
Rattus norvegicus [19] = assay: Compound was tested for anticonvulsant activity after Oral Administration into Rats by using MES screen test after 0.5h,dose 12.5 mg/kg; No activity was demonstarted; type: functional, organism-based; parameters: dose 12.5 mg/kg; summary of the method: as §2
Rattus norvegicus [20] = assay: Compound was tested for anticonvulsant activity after Oral Administration into Rats by using MES screen test after 1h,dose 12.5 mg/kg; number of rats out of four which were protected; type: functional; summary of the method: as §2
Rattus norvegicus [21] = assay: Compound was tested for anticonvulsant activity after Oral Administration into Rats by using MES screen test after 4h,dose 12.5 mg/kg; number of rats out of four which were protected; type: functional; summary of the method: as §2
Rattus norvegicus [22] = assay: Compound was tested for anticonvulsant activity after Oral Administration into Rats by using MES screen test after 0.25h,dose 12.5 mg/kg; number of rats out of four which were protected; type: functional; summary of the method: as §2
Mus musculus [23] = assay: Anticonvulsant activity after intraperitoneal injection into mice by using scPTZ screen after 0.5 hr; type: functional
Rattus norvegicus [24] = assay: Compound was tested for anticonvulsant activity after Oral Administration into Rats by using MES screen test after 2h,dose 12.5 mg/kg; number of rats out of four which were protected; type: functional; summary of the method: as §2
Mus musculus [25] = assay: Compound was tested for toxicity after intraperitoneal injection into mice by using toxicity screen test after 4 hr; type: organism-based; details: in vivo, ip
Summary of the method: (§3)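 Mice injected intraperitoneally at 30, 100 and 300 mg/kg and examined 0.5 and 4 h afterwards. Each entry is the minimum dose giving activity (MES protection, scPTZ protection, or rotorod failure for neurotoxicity) in half or more of the mice. Activity is called absent if nothing occurs at 300 mg/kg.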

Mus musculus [26] = assay: Toxicity after intraperitoneal injection into mice by using toxicity screen test after 0.5 hr; type: organism-based; details: in vivo, ip; summary of the method: as §3

| Structure (SMILES) | TD50 [1] | ED50 (Mus musculus [2]) | Activity (Rattus norvegicus [3]) | ED50 (Mus musculus [5]) | Dose (Mus musculus [6]) | Dose (Mus musculus [8]) | Activity (Rattus norvegicus [9]) | Activity (Rattus norvegicus [11]) | Activity (Rattus norvegicus [12]) | Activity (Rattus norvegicus [13]) | Activity (Rattus norvegicus [16]) | Activity (Rattus norvegicus [17]) | Activity (Rattus norvegicus [18]) | Activity (Rattus norvegicus [19]) | Activity (Rattus norvegicus [21]) | further results |
| --- | --- | --- | --- | --- | --- | --- | --- | --- | --- | --- | --- | --- | --- | --- | --- | --- |
| Cc1ccc(Oc2ccc(/C=N/NC(N)=O)cc2)cc1 | > 500 mg/kg | 88.6 mg/kg | 3 | 14.7 mg/kg | 30 mg/kg | 100 mg/kg | 4 | 4 | 4 | 4 | – | – | – | – | – | ED50 (Rattus norvegicus [4]): 3.43 mg/kg; TD50 at 2 h [7]: 204 mg/kg; selectivity ratio [10]: 2.3 |
| NC(=O)N/N=C/c1ccc(Oc2ccc(F)cc2)cc1 | > 500 mg/kg | > 54 mg/kg | 2 | 12.9 mg/kg | 30 mg/kg | 100 mg/kg | 4 | 4 | 4 | 4 | – | – | – | – | – | TD50 at 1 h [14]: 108 mg/kg; logP [15]: 1.91 |
| NC(=O)N/N=C\c1ccc(OC(=O)c2ccccc2)cc1 | – | – | – | – | – | 300 mg/kg | – | – | – | – | No activity | No activity | No activity | No activity | – | – |
| NC(=O)N/N=C\c1ccc(OC(=O)c2ccc(Cl)cc2)cc1 | – | – | – | – | – | 300 mg/kg | – | – | – | – | No activity | – | – | No activity | 2 | Activity (Rattus norvegicus [20]): 1; Activity (Rattus norvegicus [22]): 1 |
| N=C(N)N/N=C/c1ccc(Oc2ccc(F)cc2)cc1 | – | – | – | – | 300 mg/kg | 30 mg/kg | – | – | – | – | – | No activity | No activity | No activity | 2 | Dose (Mus musculus [23]): 30 mg/kg; Activity (Rattus norvegicus [24]): 1; Dose (Mus musculus [25]): 100 mg/kg; Dose (Mus musculus [26]): 100 mg/kg |
